From ChEMBL document CHEMBL1142554, “Lyngbyastatin 2 and norlyngbyastatin 2, analogues of dolastatin G and nordolastatin G from the marine cyanobacterium Lyngbya majuscula” (J Nat Prod, 1999)
≈ marks a conversion by molar mass, not a printed value. Calls of active or inactive are those of the source. The rule behind the calls is not given here. Starred links: 1 amine or outer side, 2 acyl side, 3 side chain; linkers in the order of their positions; H or OH if unused. Positions of bridges follow the written chain, without caps; N, C: chain ends. Non-standard residues stand in square brackets, D forms with d. Residues, ends and D or L forms follow the SMILES beside them. X1 = CC[C@H](CCC[C@@H](O)[C@@H](C)C(=O)O[C@H](C)[C@@H](C)C/C=C(C)/C(=C\C(=O)[*:1])OC)O[*:2]; X2 = CC[C@H](CCC[C@@H](O)[C@@H](C)C(=O)O[C@H](C)[C@@H](C)C/C=C(\C)C(=O)CC(=O)[*:1])O[*:2]; NMeI = CC[C@H](C)[C@H](NC)C(=O)O; NMeV = CN[C@H](C(=O)O)C(C)C; NMeS = CN[C@@H](CO)C(=O)O

Key:
KB = assay: Cytotoxicity against human KB cells; assay type: functional, cell-based
[1] = Inhibition of microtubule assembly
[2] = Inhibition of microfilament assembly
[3] = target: T1, DNA topoisomerase 1 (Homo sapiens) (UniProt P11387); assay: Inhibition of topoisomerase 1
T1 sequence (whole entry): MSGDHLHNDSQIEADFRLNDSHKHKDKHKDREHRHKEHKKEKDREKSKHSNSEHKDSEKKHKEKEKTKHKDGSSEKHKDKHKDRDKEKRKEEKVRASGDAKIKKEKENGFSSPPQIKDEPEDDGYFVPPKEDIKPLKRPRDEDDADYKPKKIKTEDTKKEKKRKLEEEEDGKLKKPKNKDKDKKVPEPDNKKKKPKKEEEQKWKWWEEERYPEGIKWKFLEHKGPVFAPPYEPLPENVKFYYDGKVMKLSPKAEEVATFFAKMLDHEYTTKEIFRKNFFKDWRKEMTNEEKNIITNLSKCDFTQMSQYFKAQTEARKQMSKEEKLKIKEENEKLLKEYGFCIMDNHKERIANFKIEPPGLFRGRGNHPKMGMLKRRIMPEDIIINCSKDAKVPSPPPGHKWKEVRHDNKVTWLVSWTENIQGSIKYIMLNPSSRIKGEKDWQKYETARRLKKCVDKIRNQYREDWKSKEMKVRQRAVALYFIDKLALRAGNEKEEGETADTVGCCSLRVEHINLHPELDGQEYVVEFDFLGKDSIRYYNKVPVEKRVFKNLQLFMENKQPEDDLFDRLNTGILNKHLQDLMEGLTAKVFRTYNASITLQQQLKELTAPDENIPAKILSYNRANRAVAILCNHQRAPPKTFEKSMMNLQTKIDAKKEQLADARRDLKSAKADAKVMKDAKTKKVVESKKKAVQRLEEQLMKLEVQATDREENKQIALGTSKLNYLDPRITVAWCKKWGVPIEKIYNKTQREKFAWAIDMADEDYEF

Mus musculus = species on record: Mus musculus; assay: Toxicity in mouse; assay type: organism-based; conditions: in vivo
LoVo = assay: Cytotoxicity against human LoVo cells; assay type: functional, cell-based
MC-38 = assay: Cytotoxicity against mouse C38 cells at 1.8 mg/kg by in vivo assay; assay type: functional, organism-based; set-up: dose 1.8 mg/kg
Outline: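 In vivo mouse model bearing the murine colon adenocarcinoma C38, with compound dosed at 1.8 mg/kg or lower.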

Structure (SMILES) | IC50 (KB) [µg/mL] | Activity [1] | Activity [2] | Activity [3] | LD100 (Mus musculus) [mg/kg] | IC50 (LoVo) [µg/mL] | Activity (MC-38)
CC[C@@H]1CCC[C@@H](O)[C@@H](C)C(=O)O[C@H](C)[C@@H](C)C/C=C(C)/C(OC)=C\C(=O)N(C)[C@@H]([C@@H](C)CC)C(=O)N(C)[C@@H](C(C)C)C(=O)N(C)[C@@H](COC)C(=O)N2CCC[C@H]2C(=O)N(C)[C@@H](C(C)C)C(=O)N2CCC[C@H]2C(=O)O1 [LYNGBYASTATIN 2] ([NMeI][NMeV][NMeS](Me)P[NMeV]P; linker N-C via X1) | 0.02 (≈ 0.0189 µM) | inactive | inactive | inactive | 3 | 0.014 (≈ 0.0132 µM) | inactive
CC[C@@H]1CCC[C@@H](O)[C@@H](C)C(=O)O[C@H](C)[C@@H](C)C/C=C(\C)C(=O)CC(=O)N(C)[C@@H]([C@@H](C)CC)C(=O)N(C)[C@@H](C(C)C)C(=O)N(C)[C@@H](COC)C(=O)N2CCC[C@H]2C(=O)N(C)[C@@H](C(C)C)C(=O)N2CCC[C@H]2C(=O)O1 [NORLYNGBYASTATIN 2] ([NMeI][NMeV][NMeS](Me)P[NMeV]P; linker N-C via X2) | 0.93 (≈ 0.89 µM) | inactive | inactive | inactive | – | 0.475 (≈ 0.454 µM) | –
